Measured values taken from ChEMBL document CHEMBL1132386, “Mixture-based synthetic combinatorial libraries” (J Med Chem, 1999).

Assays:
Acetylcholinesterase = Acetylcholinesterase (Homo sapiens, UniProt P22303); assay: Enzyme inhibitory activity towards Acetylcholinesterase
Mu-type opioid receptor = Mu-type opioid receptor (Homo sapiens, UniProt P35372); assay: Antagonistic activity towards Opioid receptor mu 1; format: functional
[1] = molecular target: Kappa-type opioid receptor (Cavia porcellus) (UniProt P41144); assay: Inhibitory activity for kappa opioid receptor
[2] = molecular target: GABA-A receptor; anion channel; assay: Inhibition of binding to GABA-A Benzodiazepine receptor; format: protein-complex assay
[3] = molecular target: Kappa-type opioid receptor (Cavia porcellus, UniProt P41144); assay: Inhibition of Opioid receptor kappa 1 binding
How it was run: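 Kappa opioid radioreceptor binding in guinea pig brain homogenate with 3 nM [3H]U69,593 as radioligand, incubated 2.5 h at 25°C. Library mixtures were screened at 4 μg/mL. Data were normalized to percent inhibition using background and total binding.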

[4] = Enzyme inhibitory activity towards Matrix metalloproteases
[5] = molecular target: T1, Adenosine deaminase (Homo sapiens) (UniProt P00813)
T1 sequence (whole entry): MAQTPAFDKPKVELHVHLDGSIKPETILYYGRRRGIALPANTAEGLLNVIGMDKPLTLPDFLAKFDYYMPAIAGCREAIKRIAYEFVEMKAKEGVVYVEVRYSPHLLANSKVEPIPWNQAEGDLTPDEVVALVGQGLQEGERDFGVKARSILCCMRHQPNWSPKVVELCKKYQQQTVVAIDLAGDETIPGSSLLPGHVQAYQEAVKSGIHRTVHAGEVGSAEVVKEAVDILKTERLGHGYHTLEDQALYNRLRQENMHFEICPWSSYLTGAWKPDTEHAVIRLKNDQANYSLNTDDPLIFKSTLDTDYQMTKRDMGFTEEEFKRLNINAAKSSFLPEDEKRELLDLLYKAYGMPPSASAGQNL

[6] = molecular target: Sigma non-opioid intracellular receptor 1 (Homo sapiens, UniProt Q99720); assay: Inhibitory activity towards Sigma opioid receptor type 1
Sigma non-opioid intracellular receptor 1, sequence (Q99720 whole entry): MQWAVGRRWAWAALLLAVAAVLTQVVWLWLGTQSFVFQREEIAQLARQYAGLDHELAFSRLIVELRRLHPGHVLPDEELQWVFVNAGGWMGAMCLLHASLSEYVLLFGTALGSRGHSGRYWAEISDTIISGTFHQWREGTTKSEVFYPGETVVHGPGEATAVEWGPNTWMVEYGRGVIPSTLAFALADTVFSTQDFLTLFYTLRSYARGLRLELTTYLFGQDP

Kappa-type opioid receptor (Cavia porcellus), sequence (P41144 whole entry, looked up): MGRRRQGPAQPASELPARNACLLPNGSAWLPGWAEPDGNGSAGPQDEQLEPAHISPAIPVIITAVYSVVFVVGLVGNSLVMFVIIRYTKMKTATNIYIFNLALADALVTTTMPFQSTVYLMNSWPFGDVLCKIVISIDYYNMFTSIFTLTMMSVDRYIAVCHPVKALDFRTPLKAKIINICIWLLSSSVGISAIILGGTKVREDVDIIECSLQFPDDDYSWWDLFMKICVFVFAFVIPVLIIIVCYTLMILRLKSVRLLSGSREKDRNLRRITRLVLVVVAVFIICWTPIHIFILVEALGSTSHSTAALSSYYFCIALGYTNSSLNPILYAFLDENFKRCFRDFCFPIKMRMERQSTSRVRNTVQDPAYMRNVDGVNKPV
Acetylcholinesterase, sequence (P22303 whole entry): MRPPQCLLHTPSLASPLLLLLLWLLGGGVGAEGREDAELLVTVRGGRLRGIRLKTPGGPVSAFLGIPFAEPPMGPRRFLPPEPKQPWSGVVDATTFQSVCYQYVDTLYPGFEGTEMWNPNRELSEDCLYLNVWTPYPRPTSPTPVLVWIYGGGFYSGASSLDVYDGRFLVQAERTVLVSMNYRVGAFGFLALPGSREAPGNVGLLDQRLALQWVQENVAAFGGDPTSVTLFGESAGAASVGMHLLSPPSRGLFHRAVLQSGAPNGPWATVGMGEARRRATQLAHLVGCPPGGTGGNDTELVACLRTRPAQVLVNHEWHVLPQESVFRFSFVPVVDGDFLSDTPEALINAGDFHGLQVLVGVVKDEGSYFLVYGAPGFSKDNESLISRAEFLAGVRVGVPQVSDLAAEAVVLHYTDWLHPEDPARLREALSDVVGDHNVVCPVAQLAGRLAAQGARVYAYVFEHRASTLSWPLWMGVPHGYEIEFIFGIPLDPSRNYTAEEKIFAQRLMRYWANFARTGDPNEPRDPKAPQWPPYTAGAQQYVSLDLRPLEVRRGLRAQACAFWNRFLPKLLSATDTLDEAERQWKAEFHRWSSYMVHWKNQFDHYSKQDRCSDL
Mu-type opioid receptor, sequence (P35372 whole entry): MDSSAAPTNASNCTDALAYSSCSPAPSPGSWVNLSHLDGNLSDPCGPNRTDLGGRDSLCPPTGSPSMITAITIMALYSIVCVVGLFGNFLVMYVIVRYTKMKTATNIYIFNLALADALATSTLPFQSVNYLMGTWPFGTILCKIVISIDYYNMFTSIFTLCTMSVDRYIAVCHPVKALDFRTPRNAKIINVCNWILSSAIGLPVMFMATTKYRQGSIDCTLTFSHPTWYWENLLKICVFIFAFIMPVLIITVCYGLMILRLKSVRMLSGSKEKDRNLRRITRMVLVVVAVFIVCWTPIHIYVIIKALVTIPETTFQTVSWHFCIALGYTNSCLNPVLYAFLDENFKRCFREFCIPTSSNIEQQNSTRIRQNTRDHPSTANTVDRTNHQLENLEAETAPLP
Kappa-type opioid receptor, sequence (P41144 whole entry): as the sequence (P41144 whole entry, looked up) above

Compound | IC50 [1] [nM] | other results
NC(=O)O [CARBAMIC ACID] | – | IC50 (Acetylcholinesterase): 67 µM
CCCCCC(C)N (stereo not drawn) [TUAMINOHEPTANE] | – | IC50 (Mu-type opioid receptor): 14 nM
CC(C)C[C@@H]1CN2C(=NC[C@@H]2C2CCCCC2)N1C(C)C12CC3CC(CC(C3)C1)C2 (stereo partly drawn) | 1210 | –
CC(C)C[C@@H]1CN2C(=NC[C@@H]2C2CCCCC2)N1CCCC1CCCCC1 | 3740 | –
O=c1cc(-c2ccccc2)oc2ccccc12 [FLAVONE] | – | Ki [2]: 17 nM
C1CCC([C@H]2CN3C(=NC[C@H]3C3CCCCC3)N2CCC2CC3CCC2C3)CC1 (stereo partly drawn) | 524 | –
CC(N1C2=NC[C@@H](C3CCCCC3)N2C[C@@H]1C1CCCCC1)C12CC3CC(CC(C3)C1)C2 (stereo partly drawn) | > 10000 | –
CC(C)C[C@@H]1CN2C(=NC[C@@H]2C2CCCCC2)N1CC1CCC(C)CC1 (stereo partly drawn) | 999 | IC50 [3]: 3.68 µM
CC(C)C[C@@H]1CN2C(=NC[C@@H]2C)N1CCC1CC2CCC1C2 (stereo partly drawn) | 2310 | –
CC(C)C[C@@H]1CN2C(=NC[C@H]2C2CCCCC2)N1CCCC1CCCCC1 | 1770 | –
O=C1CNC(=O)CN1 [DIKETOPIPERAZINE] | – | IC50 [4]: 30 µM
CC(C)C[C@@H]1CN2C(=NC[C@@H]2C)N1CCCC1CCCCC1 | 5440 | –
CC1CCC(CN2C3=NC[C@H](C)N3C[C@@H]2C2CCCCC2)CC1 (stereo partly drawn) | 5060 | –
CC(C)C[C@@H]1CN2C(=NC[C@@H]2C)N1C(C)C12CC3CC(CC(C3)C1)C2 (stereo partly drawn) | 3640 | –
Nc1ncnc2c1ncn2[C@@H]1O[C@H](CO)[C@@H](O)[C@H]1O | – | Ka [5]: 1e+08 M⁻¹
CC(C)C[C@@H]1CN2C(=NC[C@H]2C2CCCCC2)N1CC1CCC(C)CC1 (stereo partly drawn) | 738 | –
CC(C)C[C@@H]1CN2C(=NC[C@H]2C2CCCCC2)N1C(C)C12CC3CC(CC(C3)C1)C2 (stereo partly drawn) | 1750 | –
O=C1CNC(=O)N1 [HYDANTOIN] | – | IC50 [6]: 62 nM
C1CCC([C@H]2CN3C(=NC[C@@H]3C3CCCCC3)N2CCC2CC3CCC2C3)CC1 (stereo partly drawn) | 560 | –
CC(N1C2=NC[C@H](C3CCCCC3)N2C[C@@H]1C1CCCCC1)C12CC3CC(CC(C3)C1)C2 (stereo partly drawn) | 1490 | –
c1cc2c(cn1)CCCC2 [5,6,7,8-TETRAHYDROISOQUINOLINE] | – | IC50 [6]: 56 nM
CC(N1C2=NC[C@H](C)N2C[C@@H]1C1CCCCC1)C12CC3CC(CC(C3)C1)C2 (stereo partly drawn) | 1940 | –
